Measured values from ChEMBL document CHEMBL1134337, “Behavioral approach to nondyskinetic dopamine antagonists: identification of seroquel” (J Med Chem, 2001).

Assays:
Mus musculus [1] = experiment: Antagonism of apomorphine induced climbing was determined in female swiss -Webster mice after (ip) administration of 2.5 mg/kg; format: functional
Method in brief: (§1)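 Female Swiss-Webster mice (about 20 g) were fasted about 24 h, then given test compound or vehicle ip or po (N = 20 per group). Vehicle was 0.5% w/w hydroxypropylmethylcellulose with 0.1% w/w Tween 80 in water. After 30 min, mice received apomorphine HCl 1.25 mg/kg sc. At 13 min, each mouse was watched for 1 min; score was mean of highest and lowest rung of 27. Groups were compared with vehicle by Student's t-test.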

Mus musculus [2] = experiment: Antagonism of apomorphine induced climbing was determined in female swiss -Webster mice after (ip) administration of 20 mg/kg; format: functional; method in brief: as §1
Mus musculus [3] = experiment: Antagonism of apomorphine induced climbing was determined in female swiss -Webster mice after (i.p.) +SKF525A administration of 10 mg/kg; format: functional; conditions: route intraperitoneal; method in brief: as §1
Mus musculus [4] = experiment: Antagonism of apomorphine induced climbing was determined in female swiss -Webster mice after (po) administration of 5 mg/kg; format: functional; method in brief: as §1
Mus musculus [5] = experiment: Antagonism of apomorphine induced climbing was determined in female swiss -Webster mice after (ip) administration of 10 mg/kg; format: functional; method in brief: as §1
Mus musculus [6] = experiment: Antagonism of apomorphine induced climbing was determined in female swiss -Webster mice after (p.o.) +SKF525A administration of 10 mg/kg; format: functional; conditions: route oral; method in brief: as §1
Mus musculus [7] = experiment: Antagonism of apomorphine induced climbing was determined in female swiss -Webster mice after (i.p.) +SKF525A administration of 20 mg/kg; format: functional; conditions: route intraperitoneal; method in brief: as §1
[8] = target: D(2) dopamine receptor (Rattus norvegicus) (UniProt P61169); experiment: Binding affinity at dopamine receptor D2 from rat by spiropiperidone displacement.
Chain of D(2) dopamine receptor (Rattus norvegicus) (P61169 whole entry): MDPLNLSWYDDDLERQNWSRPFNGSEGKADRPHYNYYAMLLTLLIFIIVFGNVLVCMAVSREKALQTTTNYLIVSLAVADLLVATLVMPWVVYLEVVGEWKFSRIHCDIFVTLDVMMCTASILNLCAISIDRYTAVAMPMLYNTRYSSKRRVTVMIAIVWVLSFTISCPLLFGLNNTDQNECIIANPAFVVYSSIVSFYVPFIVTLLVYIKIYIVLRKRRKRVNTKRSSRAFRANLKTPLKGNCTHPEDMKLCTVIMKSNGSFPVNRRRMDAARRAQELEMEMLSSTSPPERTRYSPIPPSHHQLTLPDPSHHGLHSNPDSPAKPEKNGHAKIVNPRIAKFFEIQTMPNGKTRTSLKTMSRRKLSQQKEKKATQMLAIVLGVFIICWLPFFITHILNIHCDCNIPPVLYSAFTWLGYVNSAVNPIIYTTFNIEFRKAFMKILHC
Method in brief: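 D2 receptor binding was read as % displacement of spiropiperidone, with test compound at 1000 nM unless stated otherwise. IC50 values used at least five concentrations per compound in triplicate. Each value is the mean of two replicate experiments differing by 5% or less.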

Mus musculus [9] = experiment: Antagonism of apomorphine induced climbing was determined in female swiss -Webster mice after (po) administration of 10 mg/kg; format: functional; method in brief: as §1
Mus musculus [10] = experiment: Antagonism of apomorphine induced climbing was determined in female swiss -Webster mice after (i.p.) +SKF525A administration of 5 mg/kg; format: functional; conditions: route intraperitoneal; method in brief: as §1
Mus musculus [11] = experiment: Antagonism of apomorphine induced climbing was determined in female swiss -Webster mice after (p.o.) +SKF525A administration of 5 mg/kg; format: functional; conditions: route oral; method in brief: as §1
Mus musculus [12] = experiment: Antagonism of apomorphine induced climbing was determined in female swiss -Webster mice after (ip) administration of 5 mg/kg; format: functional; method in brief: as §1
Mus musculus [13] = experiment: Antagonism of apomorphine induced climbing was determined in female swiss -Webster mice after (i.p.) +SKF525A administration of 2.5 mg/kg; format: functional; conditions: route intraperitoneal; method in brief: as §1
Mus musculus [14] = experiment: Antagonism of apomorphine induced climbing was determined in female swiss -Webster mice after (p.o.) +SKF525A administration of 20 mg/kg; format: functional; conditions: route oral; method in brief: as §1
Mus musculus [15] = experiment: Antagonism of apomorphine induced climbing was determined in female swiss -Webster mice after (po) administration of 20 mg/kg; format: functional; method in brief: as §1

SMILES: CN1CCN(C2=Nc3ccccc3Sc3ccccc32)CC1
- Activity (Mus musculus [1]): 21
- Activity (Mus musculus [2]): 0
- Activity (Mus musculus [3]): 18
- Activity (Mus musculus [4]): 21
- Activity (Mus musculus [5]): 3
- Activity (Mus musculus [6]): 18
- Activity (Mus musculus [7]): 3
- % displacement of spiropiperidone [8]: 35%
- Activity (Mus musculus [9]): 8
- Activity (Mus musculus [10]): 21
- Activity (Mus musculus [11]): 23
- Activity (Mus musculus [12]): 14
- Activity (Mus musculus [13]): 23
- Activity (Mus musculus [14]): 9
- Activity (Mus musculus [15]): 0
